Results published in ChEMBL document CHEMBL1145831 (J Med Chem, 2003).

Key:
[1] = tested on: CCRF-CEM; assay: In vitro growth inhibitory activity in the human CCRF-CEM leukemia cell line.; assay type: functional, cell-based
Procedure, shortened: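 CCRF-CEM human leukemia cells in log phase, 4.8 × 10⁴ cells per 2 mL well. Medium was RPMI-1640 with 10% dialyzed FBS and 25 mM HEPES. Compounds were serially diluted 1:3 in DMSO and added to duplicate wells, with DMSO-only controls, at 0.5% final DMSO. Cells were exposed 72 h at 37 °C in humidified 5% CO₂, then counted. IC50 in nM.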

[2] = tested on: Mus musculus; assay: In vivo antitumor activity against murine pancreatic adenocarcinoma and measured as number of deaths on a schedule of 10-14 days and at a total dose of 41 mg/kg; assay type: ADME, organism-based; design: dose 41 mg/kg
Procedure, shortened: (§1)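 Mice bearing drug-sensitive murine pancreatic adenocarcinoma Panc-03 were dosed on the listed days at the listed total doses. Dosing solutions were made in water from stock solutions and injected within 20 min. Chlorohydrin solutions were acidified with 0.05% citric acid. Tolerance was recorded as body weight loss and number of deaths.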

[3] = tested on: Mus musculus; assay: Log cell kill of tumor bearing mice on a schedule of 10-14 days and at a total dose of 41 mg/kg; assay type: functional, organism-based; design: dose 41 mg/kg
Procedure, shortened: (§2)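 Panc-03 murine pancreatic adenocarcinoma in mice. Aqueous dosing solutions were prepared from stocks and injected within 20 min; chlorohydrins were acidified with 0.05% citric acid. Log cell kill was calculated from tumor growth delay, the difference in days between treated and control animals to reach 1000 mg tumor weight.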

[4] = tested on: Mus musculus; assay: Ratio of the median tumor weight in the treatment group over the median tumor weight in the control group on a schedule of 10-14 days and at a total dose of 41 mg/kg; assay type: functional
Procedure, shortened: (§3)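 Mice bearing the drug-sensitive murine pancreatic adenocarcinoma Panc-03. Dosing solutions were made in water from stock solutions and injected within 20 min of preparation; chlorohydrins were acidified with 0.05% citric acid. T/C (%) = median tumor weight of the treated group ÷ median tumor weight of controls × 100, calculated when control median tumor weight reached 1 g.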

[5] = tested on: Mus musculus; assay: In vivo antitumor activity against murine pancreatic adenocarcinoma and measured as % weight loss on a schedule of 10-14 days and at a total dose of 41 mg/kg; assay type: functional
Procedure, shortened: (§4)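 Body weight loss was tracked in mice implanted with the Panc-03 murine pancreatic adenocarcinoma. Injections were given within 20 min of aqueous preparation from stock solutions, with chlorohydrins acidified using 0.05% citric acid.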

[6] = tested on: Mus musculus; assay: In vivo antitumor activity against murine pancreatic adenocarcinoma and measured as number of deaths on a schedule of 3,4,6 days and at a total dose of 12 mg/kg; assay type: ADME, organism-based; design: dose 12 mg/kg; conditions: 144 h; procedure, shortened: as §1
[7] = tested on: Mus musculus; assay: In vivo antitumor activity against murine pancreatic adenocarcinoma and measured as number of deaths on a schedule of 3,4,6 days and at a total dose of 6 mg/kg; assay type: ADME, organism-based; design: dose 6 mg/kg; conditions: 144 h; procedure, shortened: as §1
[8] = tested on: Mus musculus; assay: In vivo antitumor activity against murine pancreatic adenocarcinoma and measured as number of deaths on a schedule of 3,4,6,10 days and at a total dose of 3.5 mg/kg; assay type: ADME, organism-based; design: dose 3.5 mg/kg; conditions: 240 h; procedure, shortened: as §1
[9] = tested on: Mus musculus; assay: Ratio of the median tumor weight in the treatment group over the median tumor weight in the control group on a schedule of 3,4,6,10 days and at a total dose of 3.5 mg/kg; assay type: functional
Procedure, shortened: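 Panc-03 murine pancreatic adenocarcinoma in mice, with injectable solutions prepared in water from stock and given within 20 min; chlorohydrins were acidified with 0.05% citric acid. %T/C is median tumor weight of the treated group over that of the control group × 100, calculated when control median tumor weight reaches 1 g. T/C ≤ 42% is taken as significant activity.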

[10] = tested on: Mus musculus; assay: In vivo antitumor activity against murine pancreatic adenocarcinoma and measured as % weight loss on a schedule of 3,4,6 days and at a total dose of 12 mg/kg; assay type: functional; procedure, shortened: as §1
[11] = tested on: Mus musculus; assay: In vivo antitumor activity against murine pancreatic adenocarcinoma and measured as % weight loss on a schedule of 3,4,6 days and at a total dose of 6 mg/kg; assay type: functional; procedure, shortened: as §1
[12] = tested on: Mus musculus; assay: In vivo antitumor activity against murine pancreatic adenocarcinoma and measured as % weight loss on a schedule of 3,4,6,10 days and at a total dose of 3.5 mg/kg; assay type: functional; procedure, shortened: as §1
[13] = tested on: Mus musculus; assay: In vivo antitumor activity against murine pancreatic adenocarcinoma and measured as number of deaths on a schedule of 3,8days and at a total dose of 16 mg/kg; assay type: ADME, organism-based; design: dose 16 mg/kg; conditions: 192 h; procedure, shortened: as §1
[14] = tested on: Mus musculus; assay: Log cell kill of tumor bearing mice on a schedule of 3,8days and at a total dose of 16 mg/kg; assay type: functional, organism-based; design: dose 16 mg/kg; procedure, shortened: as §2
[15] = tested on: Mus musculus; assay: Ratio of the median tumor weight in the treatment group over the median tumor weight in the control group on a schedule of 3,8days and at a total dose of 16 mg/kg; assay type: functional; procedure, shortened: as §3
[16] = tested on: Mus musculus; assay: In vivo antitumor activity against murine pancreatic adenocarcinoma and measured as % weight loss on a schedule of 3,8days and at a total dose of 16 mg/kg; assay type: functional; procedure, shortened: as §4

Row | Compound | IC50 [1] [nM] | other results
1 | COc1ccc(C[C@H]2NC(=O)/C=C/C[C@@H]([C@H](C)[C@@H](O)[C@@H](Cl)c3ccc(CNC(=O)CN(C)C(=O)OC(C)(C)C)cc3)OC(=O)[C@H](CC(C)C)OC(=O)C(C)(C)CNC2=O)cc1Cl | 0.02 | –
2 | CCN(CC)Cc1ccc([C@H]2O[C@@H]2[C@@H](C)[C@@H]2C/C=C/C(=O)N[C@H](Cc3ccc(OC)c(Cl)c3)C(=O)NCC(C)(C)C(=O)O[C@@H](CC(C)C)C(=O)O2)cc1 | 0.003 | –
3 | CC(=O)O[C@H]1C(=O)[C@@]2(C)[C@H]([C@H](OC(=O)c3ccccc3)[C@]3(O)C[C@H](OC(=O)[C@H](O)[C@@H](NC(=O)c4ccccc4)c4ccccc4)C(C)=C1C3(C)C)[C@]1(OC(C)=O)CO[C@@H]1C[C@@H]2O [PACLITAXEL] | – | Death [2]: 0; Log kill [3]: 4.2; T/C [4]: 0%; Weight loss [5]: -5%
4 | COc1ccc(C[C@H]2NC(=O)/C=C/C[C@@H]([C@H](C)[C@@H](O)[C@@H](Cl)c3ccc(CNCCN)cc3)OC(=O)[C@H](CC(C)C)OC(=O)C(C)(C)CNC2=O)cc1Cl | 0.092 | –
5 | CNCC(=O)NCc1ccc([C@H](Cl)[C@H](O)[C@@H](C)[C@@H]2C/C=C/C(=O)N[C@H](Cc3ccc(OC)c(Cl)c3)C(=O)NCC(C)(C)C(=O)O[C@@H](CC(C)C)C(=O)O2)cc1 | 0.04 | –
6 | COC(=O)c1ccc([C@H](Cl)[C@H](O)[C@@H](C)[C@@H]2C/C=C/C(=O)N[C@H](Cc3ccc(OC)c(Cl)c3)C(=O)NCC(C)(C)C(=O)O[C@@H](CC(C)C)C(=O)O2)cc1 | 0.037 | –
7 | COc1ccc(C[C@H]2NC(=O)/C=C/C[C@@H]([C@H](C)[C@H]3O[C@@H]3c3cc(C)ccc3C)OC(=O)[C@H](CC(C)C)OC(=O)C(C)(C)CNC2=O)cc1Cl | 2 | –
8 | COc1ccc(C[C@H]2NC(=O)/C=C/C[C@@H]([C@H](C)/C=C/c3cc(C)ccc3C)OC(=O)[C@H](CC(C)C)OC(=O)C(C)(C)CNC2=O)cc1Cl | 440 | –
9 | COc1ccc(C[C@H]2NC(=O)/C=C/C[C@@H]([C@H](C)/C=C/c3ccc(O)cc3)OC(=O)[C@H](CC(C)C)OC(=O)C(C)(C)CNC2=O)cc1Cl | 4 | –
10 | COc1ccc(C[C@H]2NC(=O)/C=C/C[C@@H]([C@H](C)[C@H]3O[C@@H]3c3ccc(CO)cc3)OC(=O)[C@H](CC(C)C)OC(=O)C(C)(C)CNC2=O)cc1Cl | 0.004 | Death [6]: 4; Death [7]: 1; Death [8]: 0; T/C [9]: 14%; Weight loss [10]: -18.4%; Weight loss [11]: -19.5%; Weight loss [12]: 10.5%
11 | COc1ccc(C[C@H]2NC(=O)/C=C/C[C@@H]([C@H](C)/C=C/c3ccc(CO)cc3)OC(=O)[C@H](CC(C)C)OC(=O)C(C)(C)CNC2=O)cc1Cl | 0.79 | –
12 | COc1ccc(C[C@H]2NC(=O)/C=C/C[C@@H]([C@H](C)[C@H]3O[C@@H]3c3ccc(CC(=O)O)cc3)OC(=O)[C@H](CC(C)C)OC(=O)C(C)(C)CNC2=O)cc1Cl | 0.79 | –
13 | COc1ccc(C[C@H]2NC(=O)/C=C/C[C@@H]([C@H](C)[C@H]3O[C@@H]3c3ccc(C)c(C)c3)OC(=O)[C@H](CC(C)C)OC(=O)C(C)(C)CNC2=O)cc1Cl | 0.05 | –
14 | COc1ccc(C[C@H]2NC(=O)/C=C/C[C@@H]([C@H](C)[C@@H](O)[C@@H](Cl)c3ccc(C)c(C)c3)OC(=O)[C@H](CC(C)C)OC(=O)C(C)(C)CNC2=O)cc1Cl | 0.6 | –
15 | COc1ccc(C[C@H]2NC(=O)/C=C/C[C@@H]([C@H](C)/C=C/c3ccc(C)c(C)c3)OC(=O)[C@H](CC(C)C)OC(=O)C(C)(C)CNC2=O)cc1Cl | 70 | –
16 | COc1ccc(C[C@H]2NC(=O)/C=C/C[C@@H]([C@H](C)[C@@H](O)[C@@H](Cl)c3ccc(OC(=O)C(C)(C)CN)cc3)OC(=O)[C@H](CC(C)C)OC(=O)C(C)(C)CNC2=O)cc1Cl | 0.79 | –
17 | COc1ccc(C[C@H]2NC(=O)/C=C/C[C@@H]([C@H](C)/C=C/c3cccc(C)c3)OC(=O)[C@H](CC(C)C)OC(=O)C(C)(C)CNC2=O)cc1Cl | 25 | –
18 | COc1ccc([C@H]2O[C@@H]2[C@@H](C)[C@@H]2C/C=C/C(=O)N[C@H](Cc3ccc(OC)c(Cl)c3)C(=O)NCC(C)(C)C(=O)O[C@@H](CC(C)C)C(=O)O2)cc1 | 0.28 | –
19 | COc1ccc(C[C@H]2NC(=O)/C=C/C[C@@H]([C@H](C)[C@@H](O)[C@@H](Cl)c3ccc(COC(=O)C(C)(C)CN)cc3)OC(=O)[C@H](CC(C)C)OC(=O)C(C)(C)CNC2=O)cc1Cl | 0.004 | –
20 | CCN(CC)Cc1ccc([C@H](Cl)[C@H](O)[C@@H](C)[C@@H]2C/C=C/C(=O)N[C@H](Cc3ccc(OC)c(Cl)c3)C(=O)NCC(C)(C)C(=O)O[C@@H](CC(C)C)C(=O)O2)cc1 | 0.005 | –
21 | COc1ccc(C[C@H]2NC(=O)/C=C/C[C@@H]([C@H](C)/C=C/c3csc(C)n3)OC(=O)[C@H](CC(C)C)OC(=O)C(C)(C)CNC2=O)cc1Cl | 460 | –
22 | COc1ccc(C[C@H]2NC(=O)/C=C/C[C@@H]([C@H](C)[C@H]3O[C@@H]3c3cccc(C)c3)OC(=O)[C@H](CC(C)C)OC(=O)C(C)(C)CNC2=O)cc1Cl | 0.15 | –
23 | COc1ccc(C[C@H]2NC(=O)/C=C/C[C@@H]([C@H](C)[C@@H]3O[C@H]3c3cc(C)ccc3C)OC(=O)[C@H](CC(C)C)OC(=O)C(C)(C)CNC2=O)cc1Cl | 100 | –
24 | COc1ccc(C[C@H]2NC(=O)/C=C/C[C@@H]([C@H](C)[C@@H]3O[C@H]3c3ccc(CO)cc3)OC(=O)[C@H](CC(C)C)OC(=O)C(C)(C)CNC2=O)cc1Cl | 0.29 | –
25 | COc1ccc(C[C@H]2NC(=O)/C=C/C[C@@H]([C@H](C)[C@H]3O[C@@H]3c3ccc(COC(=O)CNC(=O)OC(C)(C)C)cc3)OC(=O)[C@H](CC(C)C)OC(=O)C(C)(C)CNC2=O)cc1Cl | 0.0055 | –
26 | COc1ccc(/C=C/[C@@H](C)[C@@H]2C/C=C/C(=O)N[C@H](Cc3ccc(OC)c(Cl)c3)C(=O)NCC(C)(C)C(=O)O[C@@H](CC(C)C)C(=O)O2)cc1 | 12 | –
27 | COc1cccc2c1C(=O)c1c(O)c3c(c(O)c1C2=O)C[C@@](O)(C(=O)CO)C[C@@H]3O[C@H]1C[C@H](N)[C@H](O)[C@H](C)O1 [DOXORUBICIN] | – | Death [13]: 0; Log kill [14]: 1.5; T/C [15]: 16%; Weight loss [16]: -12%
28 | COc1ccc(C[C@H]2NC(=O)/C=C/C[C@@H]([C@H](C)[C@H]3O[C@@H]3c3ccc(CN4CCN(C(=O)OC(C)(C)C)CC4)cc3)OC(=O)[C@H](CC(C)C)OC(=O)C(C)(C)CNC2=O)cc1Cl | 0.001 | –
